Reference: ChEMBL document CHEMBL3525986, “Nicotinamide N-oxidation by CYP2E1 in human liver microsomes” (Drug Metab Dispos, 2013)

Substrate: NC(=O)c1cccnc1
Experiment: Drug metabolism in human liver microsomes assessed as CYP2E1-mediated nicotinamide N-oxide formation after 30 mins by HPLC analysis
Assay type: ADME
Outline: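 Pooled human liver microsomes at 1 mg/ml in 0.1 M NaH2PO4, pH 7.4, with 1mM NADPH were preincubated 2 min at 37°C. NAM was added at varied concentrations and run 30 min, then stopped with ice-cold methanol. N-oxide was measured by HILIC HPLC with UV at 254 nm against a standard curve. Km and Vmax came from a Michaelis-Menten nonlinear fit. Triplicates.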

B1: Cytochrome P450 2E1 (Homo sapiens) (protein)
chain: MSALGVTVALLVWAAFLLLVSMWRQVHSSWNLPPGPFPLPIIGNLFQLELKNIPKSFTRLAQRFGPVFTLYVGSQRMVVMHGYKAVKEALLDYKDEFSGRGDLPAFHAHRDRGIIFNNGPTWKDIRRFSLTTLRNYGMGKQGNESRIQREAHFLLEALRKTQGQPFDPTFLIGCAPCNVIADILFRKHFDYNDEKFLRLMYLFNENFHLLSTPWLQLYNNFPSFLHYLPGSHRKVIKNVAEVKEYVSERVKEHHQSLDPNCPRDLTDCLLVEMEKEKHSAERLYTMDGITVTVADLFFAGTETTSTTLRYGLLILMKYPEIEEKLHEEIDRVIGPSRIPAIKDRQEMPYMDAVVHEIQRFITLVPSNLPHEATRDTIFRGYLIPKGTVVVPTLDSVLYDNQEFPDPEKFKPEHFLNENGKFKYSDYFKPFSTGKRVCAGEGLARMELFLLLCAILQHFNLKPLVDPKDIDLSPIHIGFGCIPPRYKLCVIPRS
- Km: 2980 µM
- Vmax: 6.01e-05 µmol/min/mg
